pIC50: −log10 of the molar value.
Experiments:
[1] = tested on: Plasmodium falciparum; experiment: Resistance index, ratio of IC50 for chloroquine-resistant Plasmodium falciparum Dd2 to IC50 for chloroquine-sensitive Plasmodium falciparum D6; format: functional
Outline: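 Ratio of Dd2 IC50 to D6 IC50, each from the 72 h SYBR Green I growth assay (0.2% parasitemia, 2% hematocrit, RPMI-1640 + 0.5% Albumax II), triplicate, IC50 from variable-slope sigmoidal fits.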

[2] = Binding affinity to hematin measured as association constant for 1:1 (hematin-compound) complex formation at pH 7.5
Outline: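 Spectrophotometric titration of hematin with compound in 40% aqueous DMSO, 20 mM HEPES, pH 7.5, 25 °C; hematin held in monomeric state. Association constant for 1:1 compound:hematin complex; means ± SD from at least three experiments in duplicate.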

[3] = Inhibition of beta-hematin polymerization by UV spectrophotometry based BHIA assay relative to untreated hemin control; format: functional
Outline: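 IC50 expressed as millimolar equivalents of compound relative to hemin needed to block beta-hematin formation by 50%. Triplicate readings converted to percent inhibition versus drug-free hemozoin control; IC50 from sigmoidal dose-response non-linear regression. Means ± SD from at least three experiments in duplicate.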

[4] = tested on: Plasmodium falciparum; experiment: Antimalarial activity against chloroquine-sensitive Plasmodium falciparum D6 after 72 hrs by SYBR Green I fluorescence based method; format: functional, organism-based; conditions: D6, 72 h
Outline: (§1)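 Asynchronous continuous P. falciparum cultures diluted with uninfected erythrocytes in RPMI-1640 + 0.5% Albumax II to 0.2% parasitemia, 2% hematocrit. Compounds from 10 mM DMSO stock diluted in medium (0.1 nM–100 range). 72 h incubation under standard culture conditions; SYBR Green I fluorescence read (ex 497/em 520 nm). Triplicate experiments; IC50 from variable-slope sigmoidal dose–response fits.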

[5] = tested on: Plasmodium falciparum; experiment: Antimalarial activity against chloroquine-resistant Plasmodium falciparum Dd2 after 72 hrs by SYBR Green I fluorescence based method; format: functional, organism-based; conditions: Dd2, 72 h; outline: as §1

Structure (SMILES)	Ratio IC50 [1]	log Ks [2]	IC50 [3] [mMequiv]	pIC50 [4]	pIC50 [5]
S=C(NCCCNc1ccnc2cc(Cl)ccc12)N1CCOCC1	3.08	4.94	0.34	6.74	6.25
S=C(NCCCNc1ccnc2cc(Cl)ccc12)N1CCN(c2ccccc2)CC1	1.76	5.37	0.17	7.54	7.30
CNC(=S)NCCCNc1ccnc2cc(Cl)ccc12	1.2	4.57	0.66	6.75	6.67
CN1CCN(C(=S)NCCCNc2ccnc3cc(Cl)ccc23)CC1	1.16	4.98	0.35	7.23	7.16
S=C(NCCCNc1ccnc2cc(Cl)ccc12)N1CCNCC1	2.33	4.46	0.69	6.48	6.11
S=C(NCCCNc1ccnc2cc(Cl)ccc12)N1CCCC1	1.11	4.98	0.35	6.89	6.85
S=C(NCCCNc1ccnc2cc(Cl)ccc12)Nc1ccc(Cl)cc1		4.23	0.48	6.63	
S=C(NCCCNc1ccnc2cc(Cl)ccc12)N1CCCCC1	0.99	5.24	0.29	6.98	6.98
CN(C)C(=S)NCCCNc1ccnc2cc(Cl)ccc12		4.87	0.55	6.86	
CC(C)N(C(=S)NCCCNc1ccnc2cc(Cl)ccc12)C(C)C	1.25	4.95	0.33	6.79	6.70
S=C(NCCCNc1ccnc2cc(Cl)ccc12)NC1CC1	0.59	5.67	0.11	7.62	7.85
CCN(CC)C(=S)NCCCNc1ccnc2cc(Cl)ccc12	1.21	5.34	0.15	6.99	6.90
S=C(NCCCNc1ccnc2cc(Cl)ccc12)NCCCNc1ccnc2cc(Cl)ccc12	2.18	5.38	0.27	6.89	6.55
CCN(CC)CCCC(C)Nc1ccnc2cc(Cl)ccc12 (configuration not stated) [CHLOROQUINE]			0.17		
